The values below come from publication PMC5855380 (Pharmacognosy Research, 2018).

The structures appear in SMILES notation. Converted amounts (≈) assume the structure as drawn.

For this experiment, the system named is HDFn cells. Nature of the experiment: PrestoBlue cell viability assay, HDFn. To be noted: Homo sapiens, 96 h, read-out: IC50 (half maximal inhibitory concentration), HDFn. It counts as cell-based. In outline:
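HDFn cells grown in DMEM with 10% FBS and 1X antibiotic-antimycotic (37°C, 5% CO2); seeded at 1×10^4 viable cells/well and attached overnight. Test compound (DMSO stock, 0.1% final DMSO) added in two-fold dilutions, 50–0.39 µg/mL final, for 4 days. PrestoBlue 2 h; absorbance 570 nm normalized to 600 nm. Untreated, Zeocin and media-only background wells. Triplicates; IC50 from dose-response curves.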

For the molecule `CC1(C)CC[C@]2(C(=O)O)CC[C@]3(C)C(=CC[C@@H]4[C@@]5(C)CC[C@H](O)C(C)(C)[C@@H]5CC[C@]43C)[C@@H]2C1` [Compound 2, oleanolic acid], the IC50 was 29.5 µg/mL (≈ 64.6 µM). With `CC(C)=CCC/C(C)=C/CC/C(C)=C/CC/C=C(\C)CC/C=C(\C)CCC=C(C)C` [Compound 3, squalene], the IC50 was determined as 0.1 µg/mL (≈ 0.243 µM).
